Results published in paper PMC3701953 (Bioorganic & medicinal chemistry letters, 2013).
“And” between values parts separate entries of the source, which are not always exact repeats. Equal values may be shown once. Read-outs that look alike come from different tables or passages of the source.

What was measured:
[1] = system: HIV-1 NL4-3; conditions: read-out: anti-HIV-1 activity in cell culture EC50; MAGI cells; cited from earlier work
[2] = system: MAGI cells; experiment: Compound toxicity in MAGI cells by MTS dye reduction; format: cell-based
[3] = system: HIV-1 NL4-3; experiment: In vitro anti-HIV-1 NL4-3 antiviral assay in MAGI cells; format: cell-based; conditions: HIV-1 NL4-3, MAGI cells, mean of three determinations; for EC50: read-out: EC50 (SD), concentration for 50% inhibition of virus replication; for EC90: read-out: EC90 (SD), concentration for 90% reduction of virus replication
Procedure, shortened: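 MAGI cells carrying an LTR–β-galactosidase reporter were infected with HIV-1 in the presence of test compound. Infection and Tat expression drive the reporter through the HIV-1 LTR. Cells were lysed 6 days after infection, and β-galactosidase activity was read by chemiluminescence. Values are the mean of three determinations.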

[4] = biological target: CYP 3A4 (Homo sapiens, UniProt P08684); experiment: CYP 3A4 substrate activity in pooled human liver microsomes; format: in vitro ADME; conditions: relative to control (100%)
CYP 3A4, sequence (P08684 whole entry): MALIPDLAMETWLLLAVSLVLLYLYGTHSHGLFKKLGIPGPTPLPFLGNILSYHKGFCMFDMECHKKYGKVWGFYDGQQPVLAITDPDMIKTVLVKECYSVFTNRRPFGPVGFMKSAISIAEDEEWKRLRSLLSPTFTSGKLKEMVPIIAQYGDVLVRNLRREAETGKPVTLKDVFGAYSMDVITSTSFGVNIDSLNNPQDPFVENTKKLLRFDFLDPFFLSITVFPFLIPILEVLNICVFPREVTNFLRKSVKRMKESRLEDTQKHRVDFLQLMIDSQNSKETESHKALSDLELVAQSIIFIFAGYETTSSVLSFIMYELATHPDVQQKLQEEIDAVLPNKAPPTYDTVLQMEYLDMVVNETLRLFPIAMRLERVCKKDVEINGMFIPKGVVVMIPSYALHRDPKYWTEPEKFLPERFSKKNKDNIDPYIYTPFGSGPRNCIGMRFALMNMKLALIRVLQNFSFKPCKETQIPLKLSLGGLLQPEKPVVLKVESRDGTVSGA

[5] = biological target: CYP 2D6 (Homo sapiens, UniProt P10635); experiment: CYP 2D6 substrate activity in pooled human liver microsomes; format: in vitro ADME; conditions: for Substrate Activity % ±S.D.: dextromethorphan 200 µM, relative to control (100%)
CYP 2D6, sequence (P10635 whole entry): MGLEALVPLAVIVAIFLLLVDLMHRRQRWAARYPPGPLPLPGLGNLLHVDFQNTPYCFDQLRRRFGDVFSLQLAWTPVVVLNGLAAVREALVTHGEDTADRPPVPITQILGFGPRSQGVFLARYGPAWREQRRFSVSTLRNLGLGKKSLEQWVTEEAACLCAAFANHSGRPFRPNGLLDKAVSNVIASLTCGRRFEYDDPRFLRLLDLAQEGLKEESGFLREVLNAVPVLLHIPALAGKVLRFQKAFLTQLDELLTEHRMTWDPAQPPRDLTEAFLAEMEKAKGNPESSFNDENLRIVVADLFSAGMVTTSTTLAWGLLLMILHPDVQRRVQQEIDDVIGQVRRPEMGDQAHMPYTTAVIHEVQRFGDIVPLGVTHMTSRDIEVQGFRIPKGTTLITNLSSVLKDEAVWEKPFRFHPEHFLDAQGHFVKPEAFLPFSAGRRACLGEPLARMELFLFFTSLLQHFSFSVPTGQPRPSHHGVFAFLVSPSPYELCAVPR
Procedure, shortened: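 Pooled human liver microsomes incubated with the probe substrate and a range of test compound concentrations in 100 mM potassium phosphate (pH 7.4) with 5 mM MgCl₂. Mixtures were preincubated 3 min at 37 °C, then started with NADPH (final 2 mM). Substrate and metabolite were quantified by reversed-phase HPLC-UV: CYP3A4, testosterone/6β-hydroxytestosterone at 254 nm; CYP2D6, dextromethorphan/dextrorphan at 278 nm. Mean of three determinations, S.D.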

[6] = Stability in pooled, mixed-gender human liver microsomes; format: in vitro ADME
Procedure, shortened: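 Test compound incubated with 0.5 mg/mL microsomal protein in 100 mM potassium phosphate (pH 7.4), with 5 mM MgCl₂, 5 mM G-6-P, 0.5 U/mL G-6-P-DH and 2 mM NADPH. Mixtures were preincubated 3 min at 37 °C, started with NADPH and run 60 min. Aliquots taken at 0, 15, 30, 45 and 60 min were quenched in ice-cold acetonitrile and centrifuged. Supernatant analysed by reversed-phase HPLC-UV at 360 nm. Mean of three determinations, S.D.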

Molecule	EC50 [1]	CC50 [2]	EC50 [3]	EC90 [3]	CC50 ([2]; read-out: CC50, concentration to reduce cell viability by 50%, MAGI cells, MTS dye reduction)	Substrate Activity % ±S.D. ([4]; testosterone 100 µM, compound 3 at 12.5 µM)	Substrate Activity % ±S.D. ([4]; testosterone 100 µM, compound 3 at 25 µM)	Substrate Activity % ±S.D. ([4]; testosterone 100 µM, compound 3 at 50 µM)	Substrate Activity % ±S.D. ([4]; triazolam 200 µM, compound 3 at 12.5 µM)	Substrate Activity % ±S.D. ([4]; triazolam 200 µM, compound 3 at 25 µM)	Substrate Activity % ±S.D. ([4]; triazolam 200 µM, compound 3 at 50 µM)	Substrate Activity % ±S.D. ([5]; compound 3 at 12.5 µM)	Substrate Activity % ±S.D. ([5]; compound 3 at 25 µM)	Substrate Activity % ±S.D. ([5]; compound 3 at 50 µM)	inhibition or activation of CYP 2D6 (result in words) ([5]; pooled human liver microsomes, dextromethorphan as substrate)	stability in pooled human liver microsomes (result in words) [6]
O=C(O)C(=O)C=C(O)c1cc(Cc2ccc(F)cc2F)cn(Cc2ccccc2F)c1=O [compound 1, 4-(5-(2,4-difluorobenzyl)-1-(2-fluorobenzyl)-2-oxo-1,2-dihydropyridin-3-yl)-4-hydroxy-2-oxobut-3-enoic acid]	500 nM	–	–	–	–	–	–	–	–	–	–	–	–	–	–	–
(1R,2R)-4-(5-(2,4-difluorobenzyl)-1-(2-fluorobenzyl)-2-oxo-1,2-dihydropyridin-3-yl)-4-hydroxy-N-(2-hydroxycyclopentyl)but-3-enamide [compound 4]	–	137000 nM	42.2 nM	871 nM	–	–	–	–	–	–	–	–	–	–	–	–
(1S,2S)-4-(5-(2,4-difluorobenzyl)-1-(2-fluorobenzyl)-2-oxo-1,2-dihydropyridin-3-yl)-4-hydroxy-N-(2-hydroxycyclopentyl)but-3-enamide [compound 3]	–	–	25 nM and 25.1 nM	415 nM	40400 nM	109 ±13%	97 ±18%	112 ±15%	124 ±23%	98 ±7%	100 ±8%	86 ±7%	87 ±17%	87 ±13%	neither a significant inhibitor nor an activator	relatively stable
